MC4R ag barr = MC4R agonists recruiting beta-arrestin, primary screen, cell-based, luminescence, agonist arm of biased-ligand search; Melanocortin receptor 4 (Homo sapiens), P32245; U2OS MC4R beta-arrestin complementation; percent of melanotan II response, DMSO zero; activation, % at 8.9 µM; AID 540308, 2011; 360,000 compounds, 0.98% hits;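 active means activation above a per-plate cutoff, the mean activation of sample wells on that plate plus 3 SD, cut at about 8% in these data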
Target sequence (P32245 whole entry, looked up): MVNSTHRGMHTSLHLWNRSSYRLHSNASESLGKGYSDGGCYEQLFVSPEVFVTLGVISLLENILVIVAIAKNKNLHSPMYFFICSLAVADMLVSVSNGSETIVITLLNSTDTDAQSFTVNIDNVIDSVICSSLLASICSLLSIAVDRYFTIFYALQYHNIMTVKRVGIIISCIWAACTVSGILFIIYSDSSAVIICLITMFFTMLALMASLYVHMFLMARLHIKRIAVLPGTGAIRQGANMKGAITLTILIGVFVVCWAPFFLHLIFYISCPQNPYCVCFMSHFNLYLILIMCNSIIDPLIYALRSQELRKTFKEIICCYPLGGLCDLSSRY
MC4R antagonist = MC4R antagonists of cAMP signaling, primary screen, cell-based, TR-FRET, antagonist arm of biased-ligand search. MC4R-expressing cells, MTII-stimulated cAMP, LANCE TR-FRET. inhibition, % at 6.5 µM. 360,000 compounds, 0.48% hits;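 active means inhibition above its plate's cutoff, the mean of tested wells on that plate plus 3 SD, cut at about 29% in these data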;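 further: 0% = Melanotan II alone and 100% = Melanotan II plus saturating MCL0020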
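System: U2OS cells stably expressing human melanocortin 4 receptor (MC4R). Reagent: Melanotan II challenge after compound preincubation. Doses: 6.5 µM. Times: 30-min compound, 1-h challenge, 1-h detection, room temperature. Measured by: TR-FRET with Eu-cAMP and labeled anti-cAMP, 671 nm. Replicates: singlicate.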
Granule exo inh = LAMP-1 surface exposure blockers, TALL-104 cells – cell-based, flow cytometry, MLPCN library, primary screen; TALL-104 LAMP-1 surface exposure; cells stimulated with thapsigargin and PMA; inhibition, % at 10 µM; 360,000 compounds, 0.66% hits;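 active means inhibition above about 55%, limit read from the data; inconclusive means no clear call, values can overlap the other calls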
EBI2 antag = EBI2 receptor antagonists, beta-arrestin recruitment, primary screen, cell-based, luminescence, 7a,25-OHC stimulation, uHTS; 7a,25-OHC stimulated; inhibition, % at 5 µM; 360,000 compounds, 0.81% hits; AID 651636, 2012; in the data active means inhibition above about 38%;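 further: enzyme fragment complementation signal reports receptor beta-arrestin coupling in cells; 0% = agonist plus DMSO wells and 100% = wells without agonist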
Myeloid diff 2 = induction of myeloid progenitor differentiation, primary screen, cell-based, flow cytometry, MLPCN library; ER-HoxA9 myeloid progenitors, lysozyme-GFP differentiation; calls only at 10 µM; 360,000 compounds, 1% hits;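 active means normalized GFP-positive differentiation at or above the plate's own cutoff, the solvent-only control mean plus 3 SD; inconclusive means no clear call, values can overlap the other calls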;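 further: cells exposed to compound for four days before flow analysis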
EBI2 antag conf = EBI2 antagonist hit retest, beta-arrestin, confirmation, cell-based, single concentration, luminescence, 7a,25-OHC stimulation | shares compounds with EBI2 antag | 7a,25-OHC antagonism | inhibition, % at 5 µM | 2,400 compounds, 29% hits | AID 651997, 2013;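 active means inhibition of at least 50%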
EBI2 ag = EBI2 agonist activity of antagonist hits, confirmation, counter-screen for EBI2 antagonist project, cell-based, single concentration, agonist mode, luminescence | shares compounds with EBI2 antag | EBI2-expressing cells, 60 min; 0% vehicle, 100% 7α,25-dihydroxycholesterol control | activation, % at 5 µM | 2,400 tested, under 10 active | AID 652000, 2013;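 active means activation of at least 50%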
bGal cs = E. coli beta-galactosidase enzyme inhibition, confirmation, counter-screen for EBI2 antagonist project, biochemical, luminescence, single concentration. shares compounds with EBI2 antag. purified beta-galactosidase, luminescent Galacton Star, 15 min. inhibition, % at 5 µM. 2,400 compounds, 1% hits;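 active means replicate-average signal at least 3 plate SD below neutral wells, shown as high inhibition, flagging enzyme-inhibiting false positives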;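 further: 0% = DMSO wells with enzyme and 100% = wells lacking enzyme; higher means stronger loss of beta-gal luminescence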
Numbers without * were called inactive; i = inactive; ? = inconclusive; · = not tested or not shown. Shown are actives, neighbours in structure and some others; about 3.7% of the full set was active somewhere.

SMILES | MC4R ag barr | MC4R antagonist | Granule exo inh | EBI2 antag | Myeloid diff 2 | EBI2 antag conf | EBI2 ag | bGal cs
CN1CCCCC1(C)C(=O)NCc1cc(Cl)ccc1F (stereo not given) | -0.1 | 7.2 | -0.2 | 4.8 | i | · | · | ·
Cc1ccccc1CSCCNC(=O)COc1ccc(Cl)cc1 | 1.6 | 9.2 | -0.9 | 55.0* | i | 44.6 | 0.5 | -0.9
Cc1ccc(C(=O)CNc2ccc(Br)cc2)cc1 | -0.7 | 3.2 | -3.2 | 73.5* | i | 65.7* | -3.8 | 3.7
Cc1cccc(C)c1NC(=O)C1C(c2ccccc2)=Nc2ccccc2N1C(=O)c1cnccn1 (stereo not given) | · | · | 2.7 | 6.4 | i | · | · | ·
O=C(CSc1ccc(-c2cccnc2)nn1)Nc1ccc(F)c(F)c1 | -2.7 | 0.4 | -1.7 | -13.1 | i | · | · | ·
CCN(CC)c1ccc(/C=N/NC(=O)c2cc(C)nc3ccccc23)cc1 | 2.7 | 2.6 | 3.4 | 8.7 | i | · | · | ·
O=C(Cc1ccc(Cl)cc1)N1CCC2(CC1)NCCc1[nH]cnc12 | -1.9 | 0.4 | -2.2 | -16.3 | i | · | · | ·
COc1cc(CNc2ncnc3c2ncn3[C@H]2CN(CCN3CCOCC3)C[C@@H](CO)O2)cc(OC)c1OC | 2.8 | 0.7 | -10.1 | -4.7 | i | · | · | ·
CCOC(=O)/C=C/C(=O)Nc1cc(S(=O)(=O)Nc2ccc(OC)cc2)ccc1N1CCOCC1 | -2.4 | 5.8 | 6.6 | 75.0* | i | 71.8* | 0.8 | 11.3
O=C(c1ccc(OC2CCN(CCCc3ccccc3)CC2)cc1)N1CCCC1 | 0.2 | 1.9 | -12.1 | 9.6 | i | · | · | ·
O=C1CC(c2ccccc2)CC2=C1C=Nc1ccccc1N2 (stereo not given) | 0.8 | 2.7 | 1.3 | 52.6* | i | 20.6 | 0.9 | 1.4
Cc1ccc(CNC(=O)c2ccc(N3CCc4ccccc43)c([N+](=O)[O-])c2)cc1 | -2.9 | 1.2 | -2.4 | 37.4* | i | 19.1 | -0.7 | -5.8
COc1cccc(CN2CC(C(=O)NCCOc3cccnc3)CCC2=O)c1 (stereo not given) | 2.1 | 8.5 | 1.0 | -9.6 | ? | · | · | ·
CN(C)S(=O)(=O)N1CCN(CC(O)COc2ccc3cc(Br)ccc3c2)CC1 (stereo not given) | -1.2 | 3.3 | 0.2 | 84.6* | i | 67.3* | 0.8 | 8.8
CCOC(=O)c1c2ccc(OCC(=O)N/N=C/c3ccc(C)cc3)cc2n2ccccc12 | 0.8 | -1.8 | -4.5 | 47.7* | i | 37.9 | 0.9 | 7.9
C=CCNC(=O)/C(C#N)=C/c1ccc(OS(=O)(=O)c2ccc(C)cc2)c(OC)c1 | 1.9 | 13.7 | 16.1 | 52.4* | i | 76.0* | 2.4 | 3.9
CCOc1ccc(Br)cc1C1=CC(=O)C[C@H](c2ccc(OC)cc2)C1 | -1.1 | -17.0 | -2.0 | 16.7 | ? | · | · | ·
COc1ccc(C(=O)NCC(=O)OCc2ccccc2F)cc1 | 4.9 | 8.1 | -2.8 | -1.8 | i | · | · | ·
CC(C)Sc1ccc(C(=O)Nc2ccc(F)cc2F)cn1 | 3.3 | 8.4 | -0.3 | 45.2* | i | 20.4 | 0.2 | 12.1
CC(Oc1ccc(C(=O)c2ccc(F)cc2)cc1)C(=O)N1CCOCC1 (stereo not given) | -3.2 | 0.3 | 5.8 | -4.4 | i | · | · | ·
Oc1cccc(-c2nc3c4c(ncn3n2)-c2ccccc2CC42CCCC2)c1 | -0.4 | 17.4 | 34.3 | 46.7* | i | 30.7 | 2.1 | 9.0

Screens: PubChem, several laboratories
